This passage reports fold change (FC) and inhibition results from ChEMBL document CHEMBL5653631, “A Potent and Selective ULK1 Inhibitor Suppresses Autophagy and Sensitizes Cancer Cells to Nutrient Stress” (iScience, 2018).

Each structure is given as a SMILES string.

Experiment [1] addresses T1, Rhodopsin kinase GRK1 (Homo sapiens) (UniProt Q15835).
T1 sequence (whole entry): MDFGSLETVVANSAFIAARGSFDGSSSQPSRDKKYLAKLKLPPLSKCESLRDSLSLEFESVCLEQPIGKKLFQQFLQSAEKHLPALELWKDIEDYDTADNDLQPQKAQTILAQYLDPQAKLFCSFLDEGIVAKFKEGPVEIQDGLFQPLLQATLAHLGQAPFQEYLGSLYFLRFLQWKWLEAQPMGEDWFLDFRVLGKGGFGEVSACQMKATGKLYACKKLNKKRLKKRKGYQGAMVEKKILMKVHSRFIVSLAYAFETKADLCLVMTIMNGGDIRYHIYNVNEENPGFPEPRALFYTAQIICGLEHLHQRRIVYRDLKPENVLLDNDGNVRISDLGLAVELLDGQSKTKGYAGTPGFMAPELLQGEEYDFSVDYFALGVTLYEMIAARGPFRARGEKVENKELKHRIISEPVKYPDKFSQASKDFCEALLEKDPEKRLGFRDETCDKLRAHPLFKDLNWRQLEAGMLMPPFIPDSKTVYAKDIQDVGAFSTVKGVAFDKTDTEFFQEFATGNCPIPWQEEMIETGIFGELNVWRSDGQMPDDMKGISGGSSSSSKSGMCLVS
Put plainly: Inhibition of human recombinant RHOK at 40 nM related to control ULK1.

The target in experiment [2] is T2, Ephrin type-A receptor 1 (Homo sapiens) (UniProt P21709).
T2 sequence (whole entry): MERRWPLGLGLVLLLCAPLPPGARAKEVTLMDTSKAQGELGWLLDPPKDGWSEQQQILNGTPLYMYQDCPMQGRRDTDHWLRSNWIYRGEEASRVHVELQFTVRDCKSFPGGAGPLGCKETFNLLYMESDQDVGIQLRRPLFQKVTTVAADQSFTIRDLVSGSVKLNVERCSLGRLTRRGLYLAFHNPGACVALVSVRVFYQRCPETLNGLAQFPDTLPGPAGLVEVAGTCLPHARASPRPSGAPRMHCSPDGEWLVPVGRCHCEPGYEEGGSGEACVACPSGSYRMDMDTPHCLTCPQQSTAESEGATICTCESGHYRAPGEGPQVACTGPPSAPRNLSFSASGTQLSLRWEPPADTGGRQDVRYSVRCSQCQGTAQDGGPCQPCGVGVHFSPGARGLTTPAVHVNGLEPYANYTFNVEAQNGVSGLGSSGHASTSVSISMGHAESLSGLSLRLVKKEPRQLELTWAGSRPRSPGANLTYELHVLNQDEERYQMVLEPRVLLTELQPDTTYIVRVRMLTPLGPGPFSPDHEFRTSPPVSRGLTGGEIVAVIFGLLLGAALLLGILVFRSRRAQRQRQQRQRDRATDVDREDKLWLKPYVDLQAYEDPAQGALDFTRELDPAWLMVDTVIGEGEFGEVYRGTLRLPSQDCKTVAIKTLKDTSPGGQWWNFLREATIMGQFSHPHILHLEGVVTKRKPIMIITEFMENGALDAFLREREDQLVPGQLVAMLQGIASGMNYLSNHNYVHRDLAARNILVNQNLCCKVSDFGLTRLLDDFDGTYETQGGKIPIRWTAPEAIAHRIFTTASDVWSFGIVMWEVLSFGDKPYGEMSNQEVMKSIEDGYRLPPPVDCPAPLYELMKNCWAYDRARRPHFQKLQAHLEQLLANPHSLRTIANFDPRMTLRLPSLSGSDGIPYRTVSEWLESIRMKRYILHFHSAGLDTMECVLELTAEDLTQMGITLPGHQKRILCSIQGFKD
Put plainly: Inhibition of human recombinant EphA1 at 500 nM related to control ULK1.

Experiment [3] addresses T3, G protein-coupled receptor kinase 3 (Homo sapiens) (UniProt P35626).
T3 sequence (whole entry): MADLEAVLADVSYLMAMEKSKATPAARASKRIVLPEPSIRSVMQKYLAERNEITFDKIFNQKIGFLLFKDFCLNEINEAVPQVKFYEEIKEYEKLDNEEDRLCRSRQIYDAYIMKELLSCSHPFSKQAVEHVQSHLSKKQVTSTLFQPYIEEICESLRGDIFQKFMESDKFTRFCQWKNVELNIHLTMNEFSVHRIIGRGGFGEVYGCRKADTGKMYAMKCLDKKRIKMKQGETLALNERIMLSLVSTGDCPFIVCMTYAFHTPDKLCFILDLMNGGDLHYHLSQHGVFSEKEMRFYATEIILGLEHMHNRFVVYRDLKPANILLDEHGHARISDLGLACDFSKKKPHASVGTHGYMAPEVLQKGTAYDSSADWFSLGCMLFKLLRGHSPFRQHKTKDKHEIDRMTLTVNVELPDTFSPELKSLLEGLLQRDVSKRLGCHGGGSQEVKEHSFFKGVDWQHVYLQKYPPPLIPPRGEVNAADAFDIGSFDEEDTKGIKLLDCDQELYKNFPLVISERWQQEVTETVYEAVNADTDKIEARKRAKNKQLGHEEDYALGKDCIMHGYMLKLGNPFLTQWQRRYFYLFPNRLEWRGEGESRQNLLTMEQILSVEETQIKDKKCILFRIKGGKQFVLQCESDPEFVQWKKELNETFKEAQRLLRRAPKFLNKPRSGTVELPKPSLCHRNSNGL
Put plainly: Inhibition of human recombinant BARK2 at 15 nM in presence of ATP by radiometric assay relative to control. A digest of the protocol: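 Part of a radiometric in vitro activity panel of 327 recombinant human kinases. Each kinase was tested in duplicate at one inhibitor concentration. Activity remaining was expressed as a percentage of the vehicle control, and percent inhibition was taken as 100 minus that value.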

Experiment [4] has as its target Insulin-like growth factor 1 receptor (Homo sapiens) (UniProt P08069). Briefly: Inhibition of human recombinant IGF1R at 15 nM in presence of ATP by radiometric assay relative to control.
Experiment [5] has as its target SRSF protein kinase 1 (Homo sapiens) (UniProt Q96SB4). Put plainly: Inhibition of human recombinant SRPK1 at 15 nM in presence of ATP by radiometric assay relative to control.

Chain of SRSF protein kinase 1 (Homo sapiens) (Q96SB4 whole entry): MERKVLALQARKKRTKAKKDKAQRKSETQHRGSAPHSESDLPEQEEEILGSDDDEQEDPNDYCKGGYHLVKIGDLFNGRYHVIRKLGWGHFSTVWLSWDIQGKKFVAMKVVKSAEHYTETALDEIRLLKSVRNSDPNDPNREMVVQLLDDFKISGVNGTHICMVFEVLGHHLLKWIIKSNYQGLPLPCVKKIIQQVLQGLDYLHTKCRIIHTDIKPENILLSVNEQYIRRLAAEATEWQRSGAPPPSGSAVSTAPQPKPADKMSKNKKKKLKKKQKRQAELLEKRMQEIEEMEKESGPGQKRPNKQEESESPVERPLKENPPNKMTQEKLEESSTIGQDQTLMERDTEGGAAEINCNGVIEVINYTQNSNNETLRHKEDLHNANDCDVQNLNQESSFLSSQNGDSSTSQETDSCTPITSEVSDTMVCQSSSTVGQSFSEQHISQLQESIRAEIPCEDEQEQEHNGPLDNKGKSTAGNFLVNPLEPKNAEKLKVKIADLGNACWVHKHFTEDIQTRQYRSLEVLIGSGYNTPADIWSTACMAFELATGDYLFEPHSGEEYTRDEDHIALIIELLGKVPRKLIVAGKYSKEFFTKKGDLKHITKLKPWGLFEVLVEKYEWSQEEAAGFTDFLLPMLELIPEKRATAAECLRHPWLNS
Chain of Insulin-like growth factor 1 receptor (Homo sapiens) (P08069 31-736 limits assumed): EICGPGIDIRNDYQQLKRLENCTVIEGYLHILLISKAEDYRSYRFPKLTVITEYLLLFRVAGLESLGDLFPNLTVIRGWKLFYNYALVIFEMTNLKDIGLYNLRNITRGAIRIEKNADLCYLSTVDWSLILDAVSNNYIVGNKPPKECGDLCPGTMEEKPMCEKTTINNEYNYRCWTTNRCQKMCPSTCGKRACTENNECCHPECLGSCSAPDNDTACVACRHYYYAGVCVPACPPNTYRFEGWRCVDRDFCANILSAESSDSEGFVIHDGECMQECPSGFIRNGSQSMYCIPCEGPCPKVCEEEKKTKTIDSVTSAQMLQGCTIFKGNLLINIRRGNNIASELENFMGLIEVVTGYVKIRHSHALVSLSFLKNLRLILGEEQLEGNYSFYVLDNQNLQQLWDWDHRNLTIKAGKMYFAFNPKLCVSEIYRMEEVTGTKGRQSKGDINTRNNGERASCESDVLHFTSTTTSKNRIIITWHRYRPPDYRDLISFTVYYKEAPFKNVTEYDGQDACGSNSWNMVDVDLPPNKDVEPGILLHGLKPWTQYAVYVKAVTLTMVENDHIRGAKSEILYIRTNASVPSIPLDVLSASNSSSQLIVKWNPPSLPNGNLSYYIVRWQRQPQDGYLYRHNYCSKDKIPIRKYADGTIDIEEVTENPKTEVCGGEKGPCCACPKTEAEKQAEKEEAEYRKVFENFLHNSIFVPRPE
Chain of Insulin-like growth factor 1 receptor (Homo sapiens) (P08069 741-1367 limits assumed): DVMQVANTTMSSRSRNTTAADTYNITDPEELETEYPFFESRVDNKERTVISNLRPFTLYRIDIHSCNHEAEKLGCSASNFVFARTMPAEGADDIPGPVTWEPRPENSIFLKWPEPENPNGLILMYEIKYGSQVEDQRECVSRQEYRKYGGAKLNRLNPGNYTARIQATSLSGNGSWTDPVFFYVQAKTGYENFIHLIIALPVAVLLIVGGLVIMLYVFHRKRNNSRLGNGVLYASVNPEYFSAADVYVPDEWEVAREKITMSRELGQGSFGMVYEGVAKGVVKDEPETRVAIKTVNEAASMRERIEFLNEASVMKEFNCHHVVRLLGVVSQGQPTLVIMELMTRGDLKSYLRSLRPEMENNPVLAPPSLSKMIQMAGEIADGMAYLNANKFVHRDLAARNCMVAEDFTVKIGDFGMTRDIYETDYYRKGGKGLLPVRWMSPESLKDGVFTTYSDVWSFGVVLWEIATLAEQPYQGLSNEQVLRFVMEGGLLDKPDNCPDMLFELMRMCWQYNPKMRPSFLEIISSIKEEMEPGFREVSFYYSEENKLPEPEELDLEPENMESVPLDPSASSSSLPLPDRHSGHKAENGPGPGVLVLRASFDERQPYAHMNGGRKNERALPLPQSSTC

As to `O=C(N[C@@H](C1CC1)C(F)(F)F)c1cc(-c2cnn3cc(-c4ccc(F)cc4)cnc23)cs1`, the fold change (FC) in experiment [1] came to 0.01.
For the compound `CNC(=O)c1ccccc1Oc1nc(Nc2cc(OC)c(OC)c(OC)c2)ncc1Br`, the fold change (FC) in experiment [2] was 0.18.
In the case of `CC(C)[C@H](NC(=O)c1cc(-c2cnn3cc(-c4ccc(OCCN5CCCCC5)cc4)cnc23)cs1)C(F)(F)F`, the inhibition in experiment [3], in experiment [4] and in experiment [5] was 0% throughout.
